Experimental findings from ChEMBL document CHEMBL4823270, “A first-in-class anticancer dual HDAC2/FAK inhibitors bearing hydroxamates/benzamides capped by pyridinyl-1,2,4-triazoles” (Eur J Med Chem, 2021) are described below.

pIC50: −log10 of the molar value. The source made the active and inactive calls. No cut-off for these calls is given here.

In assay [1] the test system is K562. Briefly: Growth inhibition of human K562 cells at 10 uM incubated for 24 hrs by MTT assay relative to control. Format: functional. The settings on record: read-out: GI. A digest of the protocol:
(§1)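 Cells seeded at 1 × 10^4 per well, cultured overnight, then exposed to 10 μM compound or DMSO (negative control) for 24 h. After a PBS wash, MTT (2 mg/ml) was added for 4 h at 37°C and formazan dissolved in DMSO. OD read at 570 nm. Growth inhibition = 1 − (OD treated/OD control); at least three independent experiments.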
For orientation: Formazan colour is commonly taken as a measure of viable cells.

Assay [2] has as its target T1, Focal adhesion kinase 1 (Homo sapiens, UniProt Q05397). Put plainly: Inhibition of FAK in human A498 cells assessed as reduction in FAK phosphorylation by Western blot analysis. Format: cell-based. A digest of the protocol:
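40 μg protein (Bradford) resolved by SDS-PAGE, transferred to PVDF, blocked 1 h in milk or BSA. Primary antibody overnight, HRP secondary 1 h, ECL detection; β-actin as loading control.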
In general terms: Immunoblotting shows a protein as a band on a membrane.
Target sequence in this assay (Q05397 2-1052 limits assumed): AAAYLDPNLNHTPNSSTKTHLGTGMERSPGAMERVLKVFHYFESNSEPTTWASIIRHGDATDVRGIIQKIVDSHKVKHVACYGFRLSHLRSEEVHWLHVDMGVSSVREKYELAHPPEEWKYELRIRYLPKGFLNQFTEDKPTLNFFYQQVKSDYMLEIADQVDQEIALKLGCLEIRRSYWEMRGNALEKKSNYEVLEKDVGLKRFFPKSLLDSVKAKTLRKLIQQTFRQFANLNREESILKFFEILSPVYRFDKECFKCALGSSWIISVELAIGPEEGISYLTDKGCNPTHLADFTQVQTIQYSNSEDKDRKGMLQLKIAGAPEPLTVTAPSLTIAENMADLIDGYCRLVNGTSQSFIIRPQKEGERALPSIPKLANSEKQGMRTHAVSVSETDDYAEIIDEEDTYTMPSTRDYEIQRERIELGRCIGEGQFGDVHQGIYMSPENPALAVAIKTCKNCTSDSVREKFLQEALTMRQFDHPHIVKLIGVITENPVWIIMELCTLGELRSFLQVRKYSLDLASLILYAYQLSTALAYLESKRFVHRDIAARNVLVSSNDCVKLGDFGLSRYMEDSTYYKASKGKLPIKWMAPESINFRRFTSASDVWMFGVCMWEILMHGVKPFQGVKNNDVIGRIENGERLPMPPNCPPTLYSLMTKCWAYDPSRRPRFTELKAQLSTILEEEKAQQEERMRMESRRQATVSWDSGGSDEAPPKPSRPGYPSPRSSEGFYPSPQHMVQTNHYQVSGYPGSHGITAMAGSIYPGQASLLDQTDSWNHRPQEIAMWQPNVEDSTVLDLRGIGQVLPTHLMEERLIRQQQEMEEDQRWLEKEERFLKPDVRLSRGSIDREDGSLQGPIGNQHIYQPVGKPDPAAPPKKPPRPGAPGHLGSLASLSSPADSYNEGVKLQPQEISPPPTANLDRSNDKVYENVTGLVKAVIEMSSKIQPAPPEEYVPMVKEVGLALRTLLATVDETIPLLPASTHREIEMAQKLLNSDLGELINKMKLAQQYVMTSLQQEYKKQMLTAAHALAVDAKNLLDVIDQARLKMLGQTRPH

Assay [3] concerns CAKI-1. Put plainly: Induction of cell cycle arrest in human CAKI-1 cells assessed as decrease in cell population at G1 phase at 1.5 uM incubated for 24 hrs by propidium iodide based flow cytometry analysis. Format: functional. A digest of the protocol: (§2)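 Cells at 1 × 10^5/mL treated with 0.75 or 1.5 μM compound or DMSO (negative control) for 24 h, harvested and washed in PBS. Fixed by dropwise ice-cold 80% ethanol with vortexing, held overnight, washed twice, PI-stained 20 min in the dark. Phase distribution read by flow cytometry.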
On the technique in general: In flow cytometry, cells or beads pass a laser one at a time.

The target in assay [4] is T2, Histone deacetylase 2 (Homo sapiens, UniProt Q92769). Put plainly: Inhibition of human full-length recombinant HDAC2 preincubated for 5 mins followed by HDAC substrate addition and further incubated for 45 mins by fluorescence microplate reader assay.
T2 sequence (Q92769 whole entry): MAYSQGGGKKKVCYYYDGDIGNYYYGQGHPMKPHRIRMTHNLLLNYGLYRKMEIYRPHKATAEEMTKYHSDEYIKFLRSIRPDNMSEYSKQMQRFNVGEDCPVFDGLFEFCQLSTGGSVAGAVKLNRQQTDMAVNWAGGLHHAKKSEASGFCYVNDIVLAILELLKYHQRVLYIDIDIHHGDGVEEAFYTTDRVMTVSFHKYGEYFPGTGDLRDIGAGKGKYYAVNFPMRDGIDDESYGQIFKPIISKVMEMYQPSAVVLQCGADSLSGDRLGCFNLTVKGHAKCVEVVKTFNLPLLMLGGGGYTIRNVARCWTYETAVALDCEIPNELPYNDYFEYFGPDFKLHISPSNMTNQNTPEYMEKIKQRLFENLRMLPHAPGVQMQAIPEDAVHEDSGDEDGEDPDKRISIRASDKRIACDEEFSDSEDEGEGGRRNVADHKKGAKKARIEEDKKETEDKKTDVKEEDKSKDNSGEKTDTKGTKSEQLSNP
The test system of assay [5] is A498. Put plainly: Induction of cell cycle arrest in human A498 cells assessed as decrease in cell population at G1 phase at 1.5 uM incubated for 24 hrs by propidium iodide based flow cytometry analysis. Format: functional. In outline:
as §2

In assay [6] the test system is A498. Briefly: Induction of apoptosis in human A498 cells assessed as activation of caspase-8 measured after 24 hrs by ELISA relative to control. Format: functional.
Assay [7] concerns the target T1, Focal adhesion kinase 1. Put plainly: Inhibition of FAK (unknown origin) by FRET-based Z'-Lyte assay. In outline:
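Recombinant FAK kinase activity measured with the FRET-based Z'-LYTE format; the same platform was used for a kinase panel (FAK, FLT, FRK, IGF-1R, BTK). IC50 values determined.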
Target sequence in this assay (Q05397 whole entry): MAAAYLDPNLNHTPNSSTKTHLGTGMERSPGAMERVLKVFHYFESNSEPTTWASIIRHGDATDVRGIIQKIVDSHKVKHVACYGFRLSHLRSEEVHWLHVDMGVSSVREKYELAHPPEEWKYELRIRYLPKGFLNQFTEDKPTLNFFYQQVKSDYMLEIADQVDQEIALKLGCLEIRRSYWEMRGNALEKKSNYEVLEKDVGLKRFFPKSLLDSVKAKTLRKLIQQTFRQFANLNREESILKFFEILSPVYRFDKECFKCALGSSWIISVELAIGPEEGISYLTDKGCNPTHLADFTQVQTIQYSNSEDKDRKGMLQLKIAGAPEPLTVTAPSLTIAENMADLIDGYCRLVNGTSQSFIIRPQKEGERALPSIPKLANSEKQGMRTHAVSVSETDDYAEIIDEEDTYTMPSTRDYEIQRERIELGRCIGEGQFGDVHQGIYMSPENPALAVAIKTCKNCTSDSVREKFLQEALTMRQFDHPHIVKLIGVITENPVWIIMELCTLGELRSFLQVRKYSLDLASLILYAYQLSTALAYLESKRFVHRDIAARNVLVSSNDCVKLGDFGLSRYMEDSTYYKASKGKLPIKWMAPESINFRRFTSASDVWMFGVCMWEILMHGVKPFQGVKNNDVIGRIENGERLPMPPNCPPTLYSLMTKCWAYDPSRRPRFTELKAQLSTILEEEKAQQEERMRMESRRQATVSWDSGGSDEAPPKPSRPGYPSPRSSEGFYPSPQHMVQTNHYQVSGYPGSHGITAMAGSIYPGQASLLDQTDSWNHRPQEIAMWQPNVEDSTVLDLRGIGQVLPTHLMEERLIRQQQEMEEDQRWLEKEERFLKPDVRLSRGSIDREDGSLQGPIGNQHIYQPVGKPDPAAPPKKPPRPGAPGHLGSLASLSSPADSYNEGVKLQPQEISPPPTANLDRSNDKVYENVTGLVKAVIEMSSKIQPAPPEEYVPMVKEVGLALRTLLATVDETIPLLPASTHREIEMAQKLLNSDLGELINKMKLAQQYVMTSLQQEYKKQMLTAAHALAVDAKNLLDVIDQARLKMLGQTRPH

Assay [8] has as its system CAKI-1. Put plainly: Induction of cell cycle arrest in human CAKI-1 cells assessed as accumulation at G2/M phase incubated for 24 hrs by propidium iodide based flow cytometry analysis (reference value: 5.5 %). Format: functional. A digest of the protocol:
as §2

Assay [9] addresses T2, Histone deacetylase 2. Briefly: Inhibition of HDAC2 in human A498 cells assessed as reduction in HDAC2 expression pretreated for 12 weeks followed by treatment for last 24 hrs by Western blot analysis. Format: cell-based. The settings on record: time 85.0 day.
Assay [10] addresses Signal transducer and activator of transcription 3 (Homo sapiens) (UniProt P40763). Briefly: Inhibition of STAT3 activation in human A498 cells measured after 24 hrs by Western blot analysis. Format: cell-based.
For assay [11], the system named is A498. Briefly: Induction of apoptosis in human A498 cells assessed as activation of caspase-9 measured after 24 hrs by ELISA relative to control. Format: functional.
Assay [12] relates to HT-29. Briefly: Growth inhibition of human HT-29 cells at 10 uM incubated for 24 hrs by MTT assay relative to control. The settings on record: read-out: GI. Format: functional. In outline: as §1
Assay [13] deals with KG-1. Briefly: Growth inhibition of human KG-1 cells at 10 uM incubated for 24 hrs by MTT assay relative to control. Format: functional. The settings on record: KG-1, 24 h. A digest of the protocol: as §1
The subject of assay [14] is A498. Briefly: Induction of cell cycle arrest in human A498 cells assessed as accumulation at G2/M phase incubated for 24 hrs by propidium iodide based flow cytometry analysis (reference value: 18 %). Format: functional. In outline: as §2
Assay [15] deals with T3, Protein deacetylase HDAC6 (Homo sapiens, UniProt Q9UBN7).
T3 sequence (Q9UBN7 whole entry): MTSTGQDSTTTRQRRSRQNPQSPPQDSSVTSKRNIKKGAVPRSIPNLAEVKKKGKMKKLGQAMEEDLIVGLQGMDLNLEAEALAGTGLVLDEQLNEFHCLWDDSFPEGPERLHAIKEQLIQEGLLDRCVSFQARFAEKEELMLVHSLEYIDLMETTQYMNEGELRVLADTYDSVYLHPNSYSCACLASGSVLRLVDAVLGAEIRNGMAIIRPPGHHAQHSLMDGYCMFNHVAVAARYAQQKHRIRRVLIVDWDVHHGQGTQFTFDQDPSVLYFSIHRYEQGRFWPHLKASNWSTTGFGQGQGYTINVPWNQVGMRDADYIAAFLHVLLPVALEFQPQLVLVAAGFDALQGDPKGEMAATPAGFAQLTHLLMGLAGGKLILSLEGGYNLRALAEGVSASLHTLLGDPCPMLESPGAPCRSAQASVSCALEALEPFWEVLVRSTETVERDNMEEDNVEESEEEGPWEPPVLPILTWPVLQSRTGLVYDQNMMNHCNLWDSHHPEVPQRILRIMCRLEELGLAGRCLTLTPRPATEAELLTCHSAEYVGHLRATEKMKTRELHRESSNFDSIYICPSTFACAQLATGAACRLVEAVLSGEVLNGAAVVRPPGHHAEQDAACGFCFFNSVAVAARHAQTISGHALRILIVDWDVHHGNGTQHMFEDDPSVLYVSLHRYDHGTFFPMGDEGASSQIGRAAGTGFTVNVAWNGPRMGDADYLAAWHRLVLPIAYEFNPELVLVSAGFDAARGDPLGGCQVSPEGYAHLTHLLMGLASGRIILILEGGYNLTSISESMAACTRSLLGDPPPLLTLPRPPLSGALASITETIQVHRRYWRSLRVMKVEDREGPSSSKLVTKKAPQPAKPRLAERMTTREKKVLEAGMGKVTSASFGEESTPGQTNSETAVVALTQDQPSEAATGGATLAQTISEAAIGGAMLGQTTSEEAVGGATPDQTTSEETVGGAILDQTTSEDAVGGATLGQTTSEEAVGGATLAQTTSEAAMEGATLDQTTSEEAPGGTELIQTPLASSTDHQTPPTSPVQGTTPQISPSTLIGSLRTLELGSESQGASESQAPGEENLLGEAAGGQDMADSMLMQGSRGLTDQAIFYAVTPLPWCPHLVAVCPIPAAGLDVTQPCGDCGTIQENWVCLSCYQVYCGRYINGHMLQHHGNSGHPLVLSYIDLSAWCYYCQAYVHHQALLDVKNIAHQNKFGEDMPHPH
Briefly: Inhibition of human full-length recombinant HDAC6 preincubated for 5 mins followed by HDAC substrate addition and further incubated for 45 mins by fluorescence microplate reader assay.

In assay [16] the test system is CAKI-1. Briefly: Induction of apoptosis in human CAKI-1 cells at 1.5 uM measured after 24 hrs by Annexin-V/propidium iodide staining based flow cytometry relative to control. Format: functional. A digest of the protocol: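 Cells in supplemented medium with 10% FBS at 37 °C, 5% CO2, exposed to 0.75 or 1.5 μM compound, or DMSO as negative control, for 24 h. Apoptosis assessed by annexin V/PI staining per kit instructions, then flow cytometry; apoptotic cell percentage quantified against control.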

The subject of assay [17] is CAKI-1. Briefly: Antiproliferative activity against human CAKI-1 cells assessed as cell growth inhibition incubated for 24 hrs by MTT assay. Format: functional, cell-based. The settings on record: CAKI-1, 24 h.

Signal transducer and activator of transcription 3 (Homo sapiens), sequence (P40763 whole entry): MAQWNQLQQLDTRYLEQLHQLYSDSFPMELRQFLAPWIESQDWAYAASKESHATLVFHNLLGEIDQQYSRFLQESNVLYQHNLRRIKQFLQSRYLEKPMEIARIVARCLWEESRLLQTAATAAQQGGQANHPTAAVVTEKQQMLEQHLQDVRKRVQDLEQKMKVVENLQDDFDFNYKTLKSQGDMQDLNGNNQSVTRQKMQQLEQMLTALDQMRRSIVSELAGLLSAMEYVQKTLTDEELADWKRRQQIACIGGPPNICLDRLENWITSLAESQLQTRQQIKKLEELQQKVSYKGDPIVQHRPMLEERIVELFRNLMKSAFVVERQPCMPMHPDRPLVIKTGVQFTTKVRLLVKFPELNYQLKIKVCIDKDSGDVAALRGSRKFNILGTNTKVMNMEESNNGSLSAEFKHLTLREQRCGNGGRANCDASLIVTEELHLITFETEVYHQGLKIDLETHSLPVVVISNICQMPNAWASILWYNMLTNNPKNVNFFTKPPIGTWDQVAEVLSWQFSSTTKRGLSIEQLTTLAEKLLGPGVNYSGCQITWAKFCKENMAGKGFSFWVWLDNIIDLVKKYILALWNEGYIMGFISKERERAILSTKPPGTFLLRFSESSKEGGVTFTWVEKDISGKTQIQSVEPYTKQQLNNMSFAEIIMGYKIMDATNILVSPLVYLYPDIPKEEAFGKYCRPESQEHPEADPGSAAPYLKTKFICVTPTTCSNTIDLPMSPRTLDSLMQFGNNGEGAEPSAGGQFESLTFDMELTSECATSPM

In general, pIC50 refers to the negative decadic logarithm of the IC50, by convention in mol/L. `Cn1c(SCCCCCC(=O)NO)nnc1-c1ccncc1`: the inhibition of growth at 10 µM in assay [1] is 40.1%; in [12], 68.3%. Further, the inhibition entry in assay [2], in assay [9] and in [10] was “Active” in each case. Also, the outcome in assay [3] and in [5] was Active. For the same molecule, the negative logarithm of the IC50 (pIC50) was 7.05 in assay [4], 7.90 in [7], 4.86 in [15] and 5.91 in [17]. Also, the “fold change (FC)” value in assay [6] stood at 3; in assay [11], 6. For the same molecule, the Activity came out at 35% in assay [8], 65% in assay [14] and 37% in assay [16]. Also, the inhibition in vitro at 10 µM in assay [13] stood at 84.2%.
